CHO parental Ca – counter-screen: ATP calcium response change in parental CHO cells; parental CHO-K1, ATP-induced calcium, Fluo-8 fluorescence; inhibition, % at 5.6 µM; actives 0.63% (n = 330,000); AID 463079;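 active = inhibition above that plate's mean sample inhibition plus 3 SD, cut at about 26% in these data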;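 also: 0% = ATP-challenged DMSO wells and 100% = DMSO wells without ATP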
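Test system: untransfected parental CHO cell line. Compound: one dose, 5.6 µM nominal. Detection: intracellular calcium via Fluo-8 no-wash fluorescent dye. Measure: % inhibition. Benchmarks: ATP-challenged DMSO wells low, unchallenged DMSO wells high.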
TAAR1 antag – human TAAR1 antagonism | Q96RJ0 | CHO RD-HGA16 TAAR1, Fluo-8 calcium fluorescence, antagonist | inhibition, % at 3 µM | actives 1.5% (n = 360,000);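 active = inhibition above a per-plate cutoff, the mean inhibition of test compounds on that plate plus 3 SD, cut at about 49% in these data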;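 also: 0% = DMSO plus EC80 beta-PEA response and 100% = DMSO alone without agonist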
Target sequence (Q96RJ0 whole entry, looked up): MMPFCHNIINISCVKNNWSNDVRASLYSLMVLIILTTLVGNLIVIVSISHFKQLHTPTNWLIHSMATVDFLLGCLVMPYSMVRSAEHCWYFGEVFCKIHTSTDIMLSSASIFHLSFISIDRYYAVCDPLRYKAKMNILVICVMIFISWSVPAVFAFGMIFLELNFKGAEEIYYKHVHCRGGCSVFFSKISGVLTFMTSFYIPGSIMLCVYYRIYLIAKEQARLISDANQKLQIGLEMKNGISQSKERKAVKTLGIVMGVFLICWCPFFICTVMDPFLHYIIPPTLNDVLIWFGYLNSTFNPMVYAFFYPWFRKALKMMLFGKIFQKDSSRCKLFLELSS
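test system = CHO RD-HGA16 cells bearing hTAAR1 | replication = singlicate | controls = DMSO-only wells and EC80 β-PEA-stimulated wells | reagent = EC80 β-phenethylamine stimulus | read-out basis = percent inhibition of PEA-evoked calcium signal, max/basal emission ratio | schedule = seeding 17-24 h prior, 75-min 37 °C, 30-min RT dye loading | signal = kinetic Fluo-8 calcium fluorescence measurement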
OX1R antag-1 – OX1R (human) antagonism; OX1R-expressing cells, FRET antagonist read-out; inhibition, % at 6.6 µM; actives 1.8% (n = 330,000); AID 485270; in the data active = inhibition mostly above about 38%, no sharp cut-off; inactive = mostly below about 40%;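 also: 0% = agonist challenge alone and 100% = reference antagonist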
OX1R antag-2 – antagonists of human orexin 1 receptor; actives 0.43% (n = 330,000); CHO/OX1R cells, Fluo-8 calcium fluorescence, orexin A; inhibition, % at 5 µM;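 active = inhibition above its plate's threshold, mean inhibition of all tested compounds on the plate plus 3 SD, cut at about 37% in these data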;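 also: 0% = orexin A challenge wells and 100% = SB-334867-A antagonist wells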
TAAR1 ag – agonists of human TAAR1; Q96RJ0; CHO RD-HGA16 TAAR1, Fluo-8 calcium fluorescence; vehicle wells 0%, saturating PEA agonist 100%; activation, % at 3 µM; actives 0.99% (n = 360,000);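 active = activation above the mean activation of all test compounds in the run plus 3 SD, cut at about 38% in these data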
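Test system: RD-HGA16 (CHO) cells co-expressing Gα16 and hTAAR1; dosing: one-point dosing at 3 µM (nominal); timing: 17-24 h seeding, 75 min 37 °C dye, 30 min RT; signal: kinetic Fluo-8 calcium fluorescence; read-out basis: % activation relative to PEA EC100 response; controls: DMSO and PEA EC100; replicates: n 1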
An asterisk follows results filed as active; . = no result given. Rows were chosen to be rich in hits. Some 4% of all compounds tested hit in one or more screens of this group.

SMILES	CHO parental Ca	TAAR1 antag	OX1R antag-1	OX1R antag-2	TAAR1 ag
COCCCNC(=O)c1nnn2c1nc(N)c1cc(Cl)ccc12	.	14	.	.	2
O=C1NC(c2ccccc2)(c2ccccc2)C(=O)N1CNc1ccccn1	.	-9	.	.	0
CC(=O)N(C)C1=C(N2CCOCC2)C(=O)c2ccccc2C1=O	-4	.	73*	8	.
COc1ccccc1Cc1c(-c2ccc(Cl)cc2)nc2ccc(C)cn12	.	-7	.	.	-1
N#C/C(=C\c1c[nH]c2ccc(Br)cc12)c1ccccn1	-18	38	83*	60*	11
C(=C\c1ccccc1)/CSc1nnc(-c2cccnc2)o1	-14	-2	2	-17	16
COc1cccc(OC)c1NC(=O)Cn1nc(C)c2ccccc2c1=O	1	-18	-2	-5	3
NC(=O)c1c(-c2ccc(Cl)cc2Cl)csc1NC(=O)Cc1ccccc1	56*	35	58*	9	3
CC(=O)Nc1ccc(NC2CCCCC2NS(=O)(=O)c2ccccc2)cc1 (stereo not given)	-15	-40	21	-9	9
COc1cc(CNc2cccc3c2S(=O)(=O)N([C@H](C)c2ccccc2)C[C@@H](COCc2ccccc2)O3)cc(OC)c1OC	.	5	.	.	2
NC(=S)N=Nc1c(O)n(Cc2ccccc2)c2ccccc12	-6	-3	29	-6	-2
O=C(Nc1ccccn1)c1ccc([N+](=O)[O-])cc1Cl	-5	-9	56*	-7	6
Cc1nc(-c2cccc(Br)c2)ccc1C(=O)O	13	-14	9	-3	5
C#CCN1CC(COc2ccccc2)Oc2cccc(Oc3ccc(SC)c(C)c3)c2S1(=O)=O (stereo not given)	.	-20	.	.	6
NC(Cc1ccccc1)c1csc(NC(=O)c2cccc(OC(F)(F)F)c2)n1 (stereo not given)	.	12	.	.	45*
COc1ccccc1N1CCN(C(=O)CCC(=O)N2CCN(c3ccccc3OC)CC2)CC1	-17	-8	6	-5	4
Cc1cc(C)c(C(N)=O)c(SCC(=O)c2cc(C)n(-c3cc(C)on3)c2C)n1	31*	-4	12	15	-1
CCc1ccc(C(=O)Nc2ccc3nc(C)ccc3c2)cc1	-13	-22	6	-8	4
CC(=O)N(C1=C(O)c2ccccc2C(=O)C1=O)C1CCCCC1	-10	-12	36*	-6	1
COc1ccc(-c2nnc(-c3ccc(N(C)C)cc3)o2)cc1	-8	2	6	-7	3
CCOCCCn1c(=N)c(C(=O)NCc2ccc3c(c2)OCO3)cc2c(=O)n3cccc(C)c3nc21	-24	.	42*	-28	.
CC(C)CNc1cccc2c1S(=O)(=O)N[C@@H](CC(C)C)CO2	.	-11	.	.	1
Cc1cn([C@@H](CCCCNC(=O)OC(C)(C)C)C(=O)NCCCCCCCCCCC(=O)N2CCN(C(=O)OC(C)(C)C)CC2)nn1	61*	.	61*	36	.
O=C(Nc1cccn(Cc2c(Cl)cccc2Cl)c1=O)c1c(Cl)cccc1Cl	3	20	56*	8	4
COc1ccc(NC(=O)CN(C)C(=O)c2ccc(S(=O)(=O)Nc3ccccc3F)cc2)cc1	-22	3	2	-25	6
SMILES	CHO parental Ca	TAAR1 antag	OX1R antag-1	OX1R antag-2	TAAR1 ag
COCCN1C[C@@H](CO)O[C@@H](n2cnc3c(NCc4cc(OC)c(OC)c(OC)c4)ncnc32)C1	.	-12	.	.	3
CCCCOc1ncnc2c1[nH]c1ccc(F)cc12	32*	29	34	39	9
COC(=O)c1cc2c(c3c4cc(F)ccc4n(S(=O)(=O)c4ccccc4)c13)C(=O)N(Cc1ccc(N(C)C)cc1)C2	.	-3	.	.	0
CSc1ccc(CN(C)Cc2cc(=O)oc3c(C)c(C)ccc23)cc1	53*	26	12	-15	3
Cn1c(=O)c(C(=O)NNC(=O)c2cccc(Cl)c2)c(O)c2ccccc21	47*	-5	19	44*	1
O=C(O)CC/C(=C\c1cccc(NC(=O)c2ccccc2Cl)c1)c1nc2ccccc2s1	-14	50*	35	-11	12
COc1ccc(C(CCNCc2ccc(OC(C)C)cc2)c2ccccc2OC)cc1 (stereo not given)	13	38	3	-4	38*
O=c1[nH]c2c(=O)[nH]cnc2nc1-c1ccccc1	-6	-4	40*	0	3
COc1ccc(/C=C\C(=O)O[C@@H]2C(O)C(O[C@@H]3OC(C)[C@H](O[C@@H]4OCC(O[C@H]5O[C@H](CO)[C@@H](O)C(O)C5O)C(O)C4O)C(O)C3O)[C@H](OC(=O)[C@]34CCC(C)(C)C[C@@H]3C3=CCC5[C@@]6(C)CC(O)C(O[C@@H]7OC(CO)C(O)[C@H](O)[C@H]7O)[C@@](C)(C(=O)O)C6CC[C@@]5(C)[C@]3(CO)CC4)O[C@H]2C)cc1 (stereo not given in full)	101*	.	4	110*	.
COc1cc(/C=C2/SC(=O)NC2=O)ccc1Oc1ccc([N+](=O)[O-])cc1[N+](=O)[O-]	-1	25	47*	-14	24
COCCN1CCn2c(nc3cc([N+](=O)[O-])ccc32)C1	-13	-33	40*	-2	1
COc1ccc(-c2cc(C(=O)N3CCN(c4ccccn4)CC3)c3ccccc3n2)cc1	-27	53*	14	-27	20
CCCCN(C(=O)c1ccc([N+](=O)[O-])o1)c1c(N)n(CCCC)c(=O)[nH]c1=O	-22	-2	62*	-22	1
COc1ccc(NC(=S)NCCc2ccccc2)c(OC)c1	-9	-12	-1	-14	17
COc1ccccc1C(=O)N1CCN(C(=O)[C@@H](Cc2ccccc2)NC(=O)[C@H]2O[C@@H](n3cnc(C(N)=O)n3)[C@H](O)[C@@H]2O)CC1	.	-19	.	.	1
COc1ccc(N2CCN(C(=O)c3ccc(CS(=O)(=O)c4ccc(Br)cc4)o3)CC2)cc1	-13	2	8	-11	3
O=C(O)CCC(=O)c1ccc2sc3ccccc3c2c1	.	-9	.	.	2
N#Cc1c(NC(=O)CSc2nc(N)cc(=O)[nH]2)sc2c1CCCCCC2	5	-6	16	7	17
COc1ccc(-c2ccc3ccccc3n2)cc1OC	-18	5	22	-38	-1
Cc1cc(N2CCNC[C@H]2C)ccc1N1CCN(Cc2ccccc2)[C@@H](C)C1	.	-2	.	.	7
CC1(C(=O)NCc2ccccc2)Oc2ccccc2NC1=O (stereo not given)	-12	3	15	-15	10
CCOC(=O)N1CCN(C2OC(=O)c3ccccc32)CC1 (stereo not given)	-2	-6	13	-4	38*
